In the library only some 3.5% were active in any assay of this set; here they are far more common.
RGS4 inh = RGS4 inhibitors, primary screen, cell-based, HEK293 M3R inducible RGS4, calcium flux | Regulator of G-protein signaling 4 (Homo sapiens), P49798 | Fluo-4 calcium flux; active compounds read high; triggered by carbachol at its EC20 | B-score at 10 µM | 310,000 compounds, 0.45% hits;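 active = B-score, a plate-corrected calcium signal, over three deviations above library mean, with baseline fluorescence within five deviations of library mean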;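 also: RGS4 expression induced by doxycycline in cells with stable M3 receptor; B-score is computed from the integrated fluorescence ratio over baseline after carbachol; higher B-score means a larger calcium signal and so more RGS4 inhibition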
Target sequence (P49798 whole entry, looked up): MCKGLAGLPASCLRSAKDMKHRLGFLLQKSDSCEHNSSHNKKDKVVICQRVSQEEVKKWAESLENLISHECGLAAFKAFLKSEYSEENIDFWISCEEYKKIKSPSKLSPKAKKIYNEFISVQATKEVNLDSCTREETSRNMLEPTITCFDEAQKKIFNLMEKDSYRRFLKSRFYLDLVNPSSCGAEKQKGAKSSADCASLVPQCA
MrgX1 allo act = positive allosteric modulators of MrgX1, primary screen, HEK293 cells, Fluo-4 calcium flux; AID 588675, 2011; Mas-related G-protein coupled receptor member X1 (Homo sapiens), Q96LB2; 310,000 compounds, 0.63% hits; B-score at 10 µM; FDSS; active compounds read high;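 active = plate-corrected calcium response at least 3 library SD above typical, normal starting fluorescence, not activating the receptor alone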;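 also: compound read alongside a low EC10 to EC30 dose of BAM8-22 agonist; peak minus trough fluorescence over baseline measured at the second addition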
Target sequence (Q96LB2 whole entry, looked up): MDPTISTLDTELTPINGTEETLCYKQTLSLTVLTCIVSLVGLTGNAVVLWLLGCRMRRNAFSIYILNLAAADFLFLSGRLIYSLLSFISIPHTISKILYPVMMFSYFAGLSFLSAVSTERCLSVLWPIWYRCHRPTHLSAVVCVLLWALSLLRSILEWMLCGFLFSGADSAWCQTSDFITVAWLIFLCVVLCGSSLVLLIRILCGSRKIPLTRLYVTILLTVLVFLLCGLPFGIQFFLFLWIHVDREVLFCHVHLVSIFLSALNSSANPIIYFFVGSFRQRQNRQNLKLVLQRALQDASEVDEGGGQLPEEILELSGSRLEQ
MrgX1 antag = antagonists of human MrgX1 receptor, primary screen, HEK293 cells, Fluo-4 calcium flux. B-score at 10 µM. 310,000 compounds, 1.3% hits. BAM8-22 antagonism; active compounds read low. Mas-related G-protein coupled receptor member X1 (Homo sapiens), Q96LB2;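 active = calcium-response B-score plate-corrected more than 3 library SD below zero, starting fluorescence within 5 deviations, no agonist response on first addition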;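 also: peak minus trough fluorescence over baseline after final BAM8-22 challenge near maximal dose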
RGS4 pot = RGS4 potentiators or activators, primary screen, cell-based, HEK293 M3R inducible RGS4, calcium flux | carbachol calcium flux Fluo4; active compounds read low | B-score at 10 µM | 310,000 compounds, 0.92% hits | AID 463111, 2010;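 active = B-score of the integrated calcium signal more than 4 SD below the library mean, with starting fluorescence not abnormally high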;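 also: negative B-score means reduced calcium response which marks RGS4 activation or potentiation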
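Assay system: Inducible-RGS4 HEK293 cells carrying M3 receptor | Schedule: Compound preincubation 20 min at room temperature before agonist | Signal: Kinetic calcium fluorescence imaging with Fluo4-AM dye, 2 µM | Read-out basis: B score from integrated fluorescence ratio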
MrgX1 ag = agonists of human MrgX1 receptor, primary screen, HEK293 cells, Fluo-4 calcium flux; Mas-related G-protein coupled receptor member X1 (Homo sapiens), Q96LB2; Fluo-4 calcium fluorescence, agonist mode; active compounds read high; B-score at 10 µM; 310,000 compounds, 0.44% hits; AID 588627, 2011;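 active = calcium response B-score plate-corrected fluorescence ratio at least 3 library SD, with starting fluorescence B-score inside 5 SD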
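Test system: HEK293 cells stably expressing human MrgX1 receptor; Input: fifteen thousand cells per well; Dosing: compound delivered in addition one of three; Schedule: overnight seeding, then 1 h dark dye loading; Technique: Fluo-4 NW calcium fluorescence; Measure: B-scored fluorescence response ratio; Controls: positive and negative controls per plate.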
RGS4 act valid = reduced carbachol calcium response, RGS4-induced M3R cells, confirmation, RGS4 activator project, cell-based, HEK293 M3R/RGS4 inducible, calcium flux, duplicate; shares compounds with RGS4 pot; carbachol calcium flux Fluo4; inhibition, % at 10 µM; 1,100 compounds, 89% hits;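 active = inhibition above 3 SD of the buffer control wells, cut at about 41% in these data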;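 also: signal is the integrated peak-minus-minimum Fluo4 fluorescence over baseline ratio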
RGS4 act ctr = counter-screen for RGS4 activators: effect in non-induced cells; shares compounds with RGS4 pot; HEK293 M3R non-induced RGS4, Fluo4 calcium flux; after carbachol challenge at its EC90; inhibition, % at 10 µM; 1,100 compounds, 82% hits; AID 602283;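 active = inhibition exceeding 3 SD of buffer-only control wells, cut at about 26% in these data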;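 also: percent drop in integrated peak-minus-baseline over baseline Fluo4 ratio after carbachol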
Active calls of the source: *; i = inactive; / = no result given.

SMILES	RGS4 inh	MrgX1 allo act	MrgX1 antag	RGS4 pot	MrgX1 ag	RGS4 act valid	RGS4 act ctr
Brc1cccc(OCCCN2CCCCCC2)c1	i	i	i	-8.5*	i	76*	84*
CCC(=O)N1CCc2cc(S(=O)(=O)NCCC(=O)N3CCN(c4cccc(C)c4)C(C)C3)ccc21 (stereo not given)	i	i	i	-8.6*	i	64*	84*
CC1CCCN(C(=O)COC(=O)c2cc(-c3cccs3)nn2-c2ccccc2)C1 (stereo not given)	i	i	i	-10*	i	92*	70*
CC1CCC(NC(=O)CN2C(=O)c3cccnc3Oc3ccc(Cl)cc32)CC1 (stereo not given)	i	i	i	i	i	/	/
COC(=O)c1ccc(CN2CCC(Oc3cccc(C(=O)N4CCCC4)c3)CC2)cc1	i	i	i	-8*	i	87*	59*
Cc1cccc(C)c1C(=NCCCN(C)C)c1ccccc1	i	i	i	-9.4*	i	92*	80*
OC(CN1CCCCC1)CN(c1ccccc1)c1ccccc1 (stereo not given)	i	i	i	-9.8*	i	90*	58*
Cc1ccc(C2N(c3ccccc3)C(=S)N3CCCN23)cc1 (stereo not given)	i	i	i	-11*	i	94*	91*
CCOC(=O)N1CCN(C(=O)CCCn2c(=S)[nH]c3ccccc3c2=O)CC1	i	i	i	i	i	/	/
Cc1ccc(Oc2ccc(NC(=O)Cn3ccsc3=N)cc2)cc1	i	i	i	-8.8*	45*	89*	52*
Cc1ccc(OCC(=O)Nc2ccc(CN3CCCCC3)cc2)c(C)c1	i	i	i	-9.9*	i	66*	84*
O=[N+]([O-])c1cc(Br)c(Nc2ccccc2)c([N+](=O)[O-])c1	i	6.6*	i	i	i	/	/
COc1ccc(CNC(=O)C2CCN(S(=O)(=O)N3CCCCC3)CC2)c(OC)c1	i	i	i	i	i	/	/
O=S1(=O)N=C(N(CCO)/N=C/c2ccc(Cl)cc2)c2ccccc21	i	i	i	i	i	/	/
CC1S/C(=N/N=C/c2cccs2)NC1=O (stereo not given)	i	i	i	i	i	/	/
CCN(CC)CCn1c2c(c(SCC(=O)Nc3cc(C)on3)nc1=O)CCCC2	i	i	i	i	i	/	/
CCC(Sc1ccc(C(=O)O)cc1)C(=O)O (stereo not given)	i	i	i	i	i	/	/
CCOCCCNC(=S)N(CCCN(C)C)Cc1cc2cc3c(cc2[nH]c1=O)OCCO3	i	i	i	i	i	/	/
Cc1ccc([N+](=O)[O-])cc1NC(=O)c1c(-c2ccccc2)noc1C	i	i	i	i	i	/	/
CCN(CC)S(=O)(=O)c1cc(NC(=O)C(C)N2CCN(c3ccccn3)CC2)ccc1C (stereo not given)	i	i	i	-9.1*	i	64*	0
CN1CCN(c2nc(-c3cccs3)cc(C(F)(F)F)n2)CC1	i	i	i	-8.7*	i	92*	38*
Cc1ccccc1Cc1c(C)nc2nc(SCC(=O)NCCCN3CCCC3)nn2c1C	i	i	i	-8.7*	i	72*	37*
O=S(=O)(NCc1csc(-c2cccs2)n1)c1cccs1	i	i	i	-8*	i	0	0
CCNC(=O)C(=O)c1c(-c2ccccc2)[nH]c2ccccc12	i	i	i	i	i	/	/
CCOC(=O)c1ccc(NC(=S)N2CCC(O)CC2)cc1	i	i	i	i	i	/	/
SMILES	RGS4 inh	MrgX1 allo act	MrgX1 antag	RGS4 pot	MrgX1 ag	RGS4 act valid	RGS4 act ctr
CC(C)(C)c1cc(C(=O)NCc2cc(F)cc3c2OCOC3)n(Cc2ccccc2)n1	i	i	i	-8.4*	i	92*	56*
COc1ccc(Cl)cc1NC(=O)c1c(-c2ccccc2)noc1C	i	i	i	i	i	/	/
COc1ccccc1NCCC(=O)OCC(=O)NC1CCCCCC1	i	i	i	i	i	/	/
COc1cccc(NC(=O)CN(C)C(=O)c2cc(-c3cccc(Br)c3)nc3ccccc23)c1	i	i	i	-9.5*	i	84*	28*
COc1ccc2c(c1)Cc1sc(NC(C)=O)nc1-2	i	i	i	i	i	/	/
O=C(Nc1cccc(-c2nc3ccccc3s2)c1)c1cccs1	i	i	i	-8.1*	i	92*	67*
OC(CN1CCN(c2ccccn2)CC1)Cn1c2ccc(Cl)cc2c2cc(Cl)ccc21 (stereo not given)	i	i	i	i	i	/	/
CC1(C)CC1C(=O)Nc1ccc([N+](=O)[O-])cc1Br (stereo not given)	i	i	i	i	i	/	/
COc1ccc(OC)c(C(=O)/C=C/c2cccnc2)c1	i	i	i	i	i	/	/
CCN1CCN(C(CNS(=O)(=O)c2cccs2)c2cccnc2)CC1 (stereo not given)	i	i	i	i	i	/	/
COc1ccc(-c2oc(NC(=O)CSc3ncn[nH]3)c(C#N)c2-c2ccc(OC)cc2)cc1	i	i	i	i	i	/	/
Cc1ccc(CSCC(=O)N/N=C/c2cccc(OC3CSC3)c2)cc1	i	i	i	i	i	/	/
CCN(CC)CC#CCC(O)(c1ccccc1)C1CCCCC1 (stereo not given)	i	i	i	-10*	i	91*	90*
CCOc1cc(/C=C2\CN(C)C/C(=C\c3ccc(O)c(OCC)c3)C2=O)ccc1O	i	i	i	i	i	/	/
O=C(C1=C(O)C(=O)N(CCN2CCOCC2)C1c1ccc([N+](=O)[O-])cc1)c1cccs1 (stereo not given)	i	i	i	i	i	/	/
CSCc1cc(N(C)c2ccccc2)nc(-c2ccccc2)n1	i	i	i	i	i	/	/
COCCC(=O)N1CCC(n2nccc2NC(=O)CCc2ccccc2)CC1	i	i	i	i	i	/	/
COc1ccc(C(CNC(=O)c2ccc(Cl)c(NC(=O)c3cccs3)c2)N2CCCC2)cc1 (stereo not given)	i	i	i	-12*	i	89*	52*
